Source: PubChem (several laboratories)
Sampled rows, rich in hits. Any-hit rate of the full collection: about 1.9%.
TAG inh = inhibitors of triacylglycerol accumulation, primary screen, cell-based, uHTS, fluorescence, H9c2; H9c2 cells, Nile Red lipid (TAG) fluorescence; cells loaded with 200 µM oleic acid; inhibition, % at 12.5 µM; 0.66% of 230,000 active; AID 651582, 2012;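 active means pattern-corrected inhibition of lipid staining of at least 50% with the nuclear-stain viability signal not falling by more than 50%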;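 further: 0% = DMSO wells and 100% = triacsin C control wells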
Rad51 HR inh = human RAD51 strand exchange inhibitors, primary screen, biochemical, fluorescence; 0.085% of 200,000 active; inhibition, % at 10 µM; AID 1385, 2008; DNA repair protein RAD51 homolog 1 (Homo sapiens), Q06609; hRad51 DNA strand exchange, fluorescence dequenching;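 active means inhibition above 40% at the single screening dose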;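 further: 0% = DMSO control wells and 100% = blanks with heterologous ssDNA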
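material = hRad51 filaments on single-stranded DNA | timing = filaments 15 min 37 °C, then compound 30 min | signal = FRET fluorescence dequenching, excitation 485 nm, emission 520 nm | benchmarks = control wells and blank wells on each plate | evaluation = percent inhibition relative to plate controls and blanks | compound = 10 µM final, single point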
ABHD5 PLIN5 PPI = ABHD5-PLIN5 interaction inhibitors, primary screen, cell lysate, split luciferase complementation, luminescence. inhibition, % at 4 µM. Split G. princeps luciferase complementation, 4 h. 0.78% of 360,000 active. Perilipin-5 (Homo sapiens) + 1-acylglycerol-3-phosphate O-acyltransferase ABHD5 (Homo …. AID 602281, 2012;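 active means inhibition above the mean inhibition across every tested compound plus 3 SD, cut at about 22% in these data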;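 further: 0% = DMSO only wells and the 100% control is not disclosed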
Target sequence (Q00G26 whole entry, looked up): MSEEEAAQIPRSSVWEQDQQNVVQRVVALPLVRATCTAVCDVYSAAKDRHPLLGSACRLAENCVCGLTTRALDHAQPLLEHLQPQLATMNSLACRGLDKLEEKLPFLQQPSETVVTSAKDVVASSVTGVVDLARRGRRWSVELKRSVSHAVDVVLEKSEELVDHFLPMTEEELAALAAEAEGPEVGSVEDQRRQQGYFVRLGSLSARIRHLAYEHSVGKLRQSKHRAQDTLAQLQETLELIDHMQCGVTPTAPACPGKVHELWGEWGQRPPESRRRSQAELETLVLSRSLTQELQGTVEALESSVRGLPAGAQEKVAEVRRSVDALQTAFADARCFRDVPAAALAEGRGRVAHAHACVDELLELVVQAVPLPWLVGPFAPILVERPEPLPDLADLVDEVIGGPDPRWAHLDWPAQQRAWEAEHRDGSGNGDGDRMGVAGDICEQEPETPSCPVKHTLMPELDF
Target sequence (Q8WTS1 whole entry, looked up): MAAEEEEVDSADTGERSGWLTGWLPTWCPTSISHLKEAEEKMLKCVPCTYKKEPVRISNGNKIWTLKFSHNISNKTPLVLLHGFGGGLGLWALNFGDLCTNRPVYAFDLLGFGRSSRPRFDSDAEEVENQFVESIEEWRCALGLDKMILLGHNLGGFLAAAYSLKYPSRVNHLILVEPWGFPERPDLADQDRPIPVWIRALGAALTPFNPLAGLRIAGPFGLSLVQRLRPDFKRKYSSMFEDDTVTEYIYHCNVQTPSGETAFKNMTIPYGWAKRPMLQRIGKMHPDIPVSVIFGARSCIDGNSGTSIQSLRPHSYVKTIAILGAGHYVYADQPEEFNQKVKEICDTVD
GAA850 FXN act = FXN promoter activators, primary screen, cell-based, luciferase luminescence, HEK293 lucGAA850. activation, % at 6 µM. HEK293 lucGAA850 FXN promoter luciferase reporter, 24 h; percent of 10 µM SAHA response. 0.56% of 360,000 active;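 active means activation above the average of all compounds screened plus 3 SD, cutoff fixed separately per campaign, cut at about 7.5% in these data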;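 further: 0% = DMSO wells and 100% = 10 µM SAHA wells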
HIF act = HIF pathway transcriptional activators, primary screen, cell-based, U2OS HRE-luciferase, luminescence; U2OS HRE-luciferase reporter; normalized: DMSO 0%, desferrioxamine 100%; activation, % at 7.5 µM (by protocol); 0.32% of 300,000 active; AID 1910, 2009;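 active means mean activation of at least 10% of the iron chelator positive control signal, with at least half of replicates also reaching 10%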
Hsp70 act = Hsp70 transcriptional activators, primary screen, cell-based, HeLa, Hsp70 promoter luciferase, luminescence, 10 µM | HeLa Hsp70 promoter luciferase reporter; scaled: vehicle 0, proteasome-inhibitor control 100% | AID 1203, 2008 | activation, % at 10 µM | 0.04% of 200,000 active;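 active means activation above the mean across all tested compounds plus 3 SD, cutoff set per campaign, cut at about 5.5% in these data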;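 further: 100% = MG132 at 30 µM as the positive control and 0% = DMSO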
GAA30 counter = GAA30 FXN promoter activators, confirmation, counter-screen for GAA850 frataxin promoter activator project, cell-based, luminescence, HEK293, lucGAA30, triplicate. 66% of 1,900 active. AID 588350, 2011. shares compounds with GAA850 FXN act. HEK293 lucGAA30 FXN promoter luciferase, 24 h; DMSO = 0%, 5 µM ipriflavone = 100%. activation, % at 6 µM;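 active means mean activation above the mean of solvent-only control wells plus 3 SD, cut at about 22% in these data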;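 further: counterscreen of GAA850 promoter hits where activity marks nonselective or luminescence artifacts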
GAA850 confirm = FXN GAA850 promoter activators in reporter cells, confirmation, cell-based, luminescence, HEK293 lucGAA850, triplicate; HEK293 lucGAA850 FXN promoter luciferase reporter, 24 h; 100% = activation by SAHA; activation, % at 6 µM; AID 588351, 2011; 86% of 1,900 active; shares compounds with GAA850 FXN act;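 active means mean activation above a set limit taken from the primary screen, cut at about 8% in these data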;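 further: 0% = DMSO wells and 100% = 10 µM SAHA wells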
Numbers without * were called inactive; . = no result shown; ! = a repeat was not active.

SMILES | TAG inh | Rad51 HR inh | ABHD5 PLIN5 PPI | GAA850 FXN act | HIF act | Hsp70 act | GAA30 counter | GAA850 confirm
CCCCn1cnc2c(SCc3ccc(Br)cc3)nc(N)nc21 | -3 | . | 9 | 7.8* | . | . | 29* | 18*
O=C(NC1CCCCC1)N1CCN(S(=O)(=O)c2ccc(F)cc2)CC1 | -9 | 21 | -1 | 2 | 0 | 0 | . | .
Oc1sc(C=Nc2ccccc2)c2ccccc12 | 7 | -21 | -16 | 8.2* | 1 | 0 | 125* | 42*
O=C1NCCN1Cc1ccccc1 | . | -2 | 4 | 8.6* | 0 | 0 | 20 | 5
Cn1c(=O)c2nc(-c3ccccc3)oc2c2ccccc21 | 7 | 4 | 14 | 12* | 1 | 0 | 44* | 24*
COc1cc(/C=C/c2ccc3cccc(O)c3n2)cc(Cl)c1OC | . | . | 1 | 13* | 5 | . | -79 | -23
COc1nc(N)nc(NC(=O)c2cccs2)c1N=O | 20 | . | -10 | 16* | 1 | . | 4 | 31*
C=CCSc1nc(N)c(C#N)c(-c2ccccc2)c1C#N | . | 2 | -6 | 11* | 0 | 0 | 18 | 17*
COc1cc(N2C(=O)c3ccccc3C2=O)c(Cl)cc1C(=O)OCC(=O)N(C)C | 6 | . | 0 | 1 | -1 | 0 | . | .
N#Cc1nc(COc2ccccc2F)oc1N1CCCCCC1 | -52 | 9 | 3 | 9.6* | . | 1 | 47* | 24*
O=C(N/N=C/c1ccccn1)c1ccc(Cl)c(Cl)c1 | -1 | . | 3 | 9.1* | 7 | . | -108 | -30
Cc1cc2nc(-c3ccc(NC(=O)C(C)C)cc3)oc2cc1C | 10 | . | 9 | 8.5* | 2 | 0 | 102* | 37*
CCOC(=O)c1c(CN2CCN(CCO)CC2)n(C)c2cc(Br)c(OC)cc12 | . | . | 13 | 8.2* | 0 | 0 | 23* | 18*
CCCCc1nnc(NC(=O)CCN2C(=O)C3CC=CCC3C2=O)s1 (stereo unspecified) | -12 | . | -12 | 0 | . | . | . | .
Cc1ccc(/C(N)=N/OC(=O)Cc2cccs2)cc1 | . | -2 | -3 | 2 | 5 | 0 | . | .
Cc1ccc(C(NC(=O)c2cccc(S(=O)(=O)N3CCN(C)CC3)c2)c2ccccc2)cc1 (stereo unspecified) | 14 | . | 10 | 0 | . | . | . | .
Nc1nc2ccccc2cc1-c1cccs1 | . | . | -6 | 7.8* | -15 | . | 90* | 34*
O=C(NCCc1ccc(Cl)cc1)C1CCC(CNc2c(N3CCCCC3)c(=O)c2=O)CC1 (stereo unspecified) | -15 | -1 | 3 | 16* | 0 | 0 | 28* | 5
CC(=O)Nc1cccc(NC(=O)CSc2ncc(C(=O)Nc3ccccc3)c(=O)n2C)c1 | 1 | . | 19 | 9.7* | 8 | . | 21 | 15*
O=C(NN=C1C2CC3CC(C2)CC1C3)c1cccs1 | . | 4 | 3 | 8.8* | 3 | 0 | 24* | 11*
COc1cccc(C(=O)NCC(c2ccc3c(c2)OCO3)N2CCN(c3ccc(F)cc3)CC2)c1 (stereo unspecified) | -14 | . | 12 | -1 | 0 | . | . | .
CCCCSc1nc2c([nH]1)c(=S)n(C)c(=O)n2C | 8 | . | 0 | 19* | . | . | 14 | 15*
CCOC(=O)C1=C(COCCN)NC(C)=C(C(=O)OC)C1c1ccccc1Cl (stereo unspecified) | 12 | 0 | 7 | 19*! | 0 | . | -5 | 6
Cc1ccc(Nc2cc(C)nc(N3CCOCC3)n2)cc1 | 17 | -3 | -1 | 3 | 1 | 0 | . | .
O=C1c2ccccc2C(O)N1Cc1cccs1 (stereo unspecified) | . | -9 | 0 | 3 | 0 | 0 | . | .
SMILES | TAG inh | Rad51 HR inh | ABHD5 PLIN5 PPI | GAA850 FXN act | HIF act | Hsp70 act | GAA30 counter | GAA850 confirm
CCOc1ccc(C(C)=O)cc1COC(=O)c1ccccc1C(=O)N(C)Cc1ccccc1 | 1 | . | 4 | 9.5* | . | . | 16 | 15*
Cc1ccc(-n2c(=O)[nH]c3c(C(N)=O)nc(C(C)C)nc32)cc1 | . | . | -1 | 1 | 0 | . | . | .
O=P1(NC2CCCCC2)OCC2(CO1)COP(=O)(NC1CCCCC1)OC2 (stereo unspecified) | 14 | . | 5 | -1 | . | . | . | .
CN(C)S(=O)(=O)N1CCN(C(=O)c2ccc3c(c2)OCO3)CC1 | . | . | 11 | 1 | 1 | . | . | .
COc1ccccc1-c1noc2c1C(=O)NCC2 | 0 | . | -6 | 0 | . | . | . | .
NC(Cc1ccc(C(F)(F)F)cc1)c1csc(NC(=O)Nc2ccccc2Cc2ccccc2)n1 (stereo unspecified) | 120 | . | -12 | 15* | . | . | 20 | 15*
COc1ccc(N2C(=O)C3C(C2=O)C(C(=O)c2ccc(Cl)cc2)N2CCCC32)cc1 (stereo unspecified) | -1 | -63 | 12 | 8.4* | 0 | . | 11 | 4
COc1cc2c(cc1OC)C(c1ccccc1[N+](=O)[O-])=NCC2 | . | . | 1 | . | . | . | . | .
COc1cc(C(=O)O/N=C2\C=CC(=O)C(C)=C2)cc(OC)c1OC | . | 3 | -4 | 9.2* | 0 | 0 | 35* | 19*
Cc1c(CCOC(=O)CC23CC4CC(CC(C)(C4)C2)C3)sc[n+]1CC(=O)c1ccccc1 | -4 | 2 | 14 | 9.7* | 1 | 0 | 12 | 14*
CN[C@@H](CO)C(=O)NC[C@H]1O[C@@H](n2cnc3c(N)ncnc32)[C@H](O)[C@@H]1O | . | . | -2 | . | . | . | . | .
CC1CCCCN1CCCNC(=O)c1ccc2c(c1)NC(=O)CN2C (stereo unspecified) | 10 | . | 10 | 2 | . | . | . | .
Cc1c(CCC(=O)NCC(=O)O)c(=O)oc2cc3occ(-c4ccccc4)c3cc12 | . | . | 4 | 9.4* | -6 | . | 2 | 1
Cc1ccccc1N1C(=O)C2C3C=CC(C2C1=O)N(C)C3=O (stereo unspecified) | -13 | 0 | 3 | -1 | 0 | 0 | . | .
CCOC(=O)C1=C(C)NC(C)=C(C(=O)OCC)C1C(=O)OCC(N)=O | -2 | 1 | 5 | 0 | 0 | 0 | . | .
